Measured values published in ChEMBL document CHEMBL1151422, “Effect of antimicrobial compounds on Balamuthia mandrillaris encystment and human brain microvascular endothelial cell cytopathogenicity” (Antimicrob Agents Chemother, 2007).

Experiments:
[1] = system: Balamuthia mandrillaris; test: Antimicrobial activity against Balamuthia mandrillaris ATCC 50209 infected in HBMEC assessed as inhibition of encystment at 10 uM […]; format: functional
In short: (§1)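 Trophozoites (>95%) held at 2 × 10^5/ml in RPMI 1640 with drug at 37°C for 48 h. SDS (0.5% final) lyses the remaining trophozoites, and a hemocytometer count is taken before and after SDS. % encystment = post-SDS/pre-SDS × 100, and percent inhibition is calculated from it; mean ± SE. For viability, cysts made before SDS were placed on HBMEC monolayers for up to 7 days and watched for trophozoite emergence.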

[2] = system: Balamuthia mandrillaris; test: Antimicrobial activity against Balamuthia mandrillaris ATCC 50209 infected in HBMEC assessed as inhibition of encystment at 50 uM after 7 days; format: functional; conditions: ATCC 50209, 168 h; in short: as §1
[3] = system: Balamuthia mandrillaris; test: Antimicrobial activity against Balamuthia mandrillaris ATCC 50209 infected in HBMEC assessed as inhibition of encystment at 100 uM after 7 days; format: functional; conditions: ATCC 50209, 168 h; in short: as §1
[4] = system: Balamuthia mandrillaris; test: Antimicrobial activity against Balamuthia mandrillaris ATCC 50209 infected in HBMEC assessed as inhibition of amoeba-induced cytopathogenicity at 10 uM after 24 hrs by LDH release assay; format: functional; conditions: ATCC 50209, 24 h
In short: (§2)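 B. mandrillaris ATCC 50209 (grown on host-cell feeder layers) pretreated with drug for 45 min in serum-free medium, then added at 10^5 amoebae/well, with inhibitor still present, to primary HBMEC monolayers (RPMI 1640, 10% FBS, 10% NuSerum). Incubation at 37°C, 5% CO2, up to 24 h. Cytotoxicity read as LDH release into supernatant. Percent inhibition is relative to amoebae alone; mean ± SE.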

[5] = system: Balamuthia mandrillaris; test: Antimicrobial activity against Balamuthia mandrillaris ATCC 50209 infected in HBMEC assessed as inhibition of amoeba-induced cytopathogenicity at 50 uM after 24 hrs by LDH release assay; format: functional; conditions: ATCC 50209, 24 h; in short: as §2
[6] = system: Balamuthia mandrillaris; test: Antimicrobial activity against Balamuthia mandrillaris ATCC 50209 infected in HBMEC assessed as inhibition of encystment at 5 ug/mL after 7 days; format: functional; conditions: ATCC 50209, 168 h; in short: as §1
[7] = system: Balamuthia mandrillaris; test: Antimicrobial activity against Balamuthia mandrillaris ATCC 50209 infected in HBMEC assessed as inhibition of encystment at 10 ug/mL after 7 days; format: functional; conditions: ATCC 50209, 168 h; in short: as §1
[8] = system: Balamuthia mandrillaris; test: Antimicrobial activity against Balamuthia mandrillaris ATCC 50209 infected in HBMEC assessed as inhibition of amoeba-induced cytopathogenicity at 5 ug/mL after 24 hrs by LDH release assay; format: functional; conditions: ATCC 50209, 24 h; in short: as §2
[9] = system: Balamuthia mandrillaris; test: Antimicrobial activity against Balamuthia mandrillaris ATCC 50209 infected in HBMEC assessed as inhibition of amoeba-induced cytopathogenicity at 10 ug/mL after 24 hrs by LDH release assay; format: functional; conditions: ATCC 50209, 24 h; in short: as §2
[10] = Cytotoxicity against HBMEC assessed as LDH release at 10 ug/mL; conditions: human
[11] = system: Balamuthia mandrillaris; test: Antimicrobial activity against Balamuthia mandrillaris ATCC 50209 infected in HBMEC assessed as inhibition of encystment at 200 uM after 7 days; format: functional; conditions: ATCC 50209, 168 h; in short: as §1
[12] = system: Balamuthia mandrillaris; test: Antimicrobial activity against Balamuthia mandrillaris ATCC 50209 infected in HBMEC assessed as inhibition of encystment at 500 uM after 7 days; format: functional; conditions: ATCC 50209, 168 h; in short: as §1
[13] = system: Balamuthia mandrillaris; test: Antimicrobial activity against Balamuthia mandrillaris ATCC 50209 infected in HBMEC assessed as inhibition of amoeba-induced cytopathogenicity at 100 uM after 24 hrs by LDH release assay; format: functional; conditions: ATCC 50209, 24 h; in short: as §2
[14] = system: Balamuthia mandrillaris; test: Antimicrobial activity against Balamuthia mandrillaris ATCC 50209 infected in HBMEC assessed as inhibition of amoeba-induced cytopathogenicity at 200 uM after 24 hrs by LDH release assay; format: functional; conditions: ATCC 50209, 24 h; in short: as §2

SMILES: C=C1[C@@H](C)[C@H]2[C@H](Cc3ccccc3)NC(=O)[C@]23[C@H](OC(C)=O)/C=C/[C@@](C)(O)C(=O)[C@@H](C)C/C=C/[C@H]3[C@@H]1O [CYTOCHALASIN D]
- inhibition at 10 µM [1]: 42%
- inhibition at 50 µM [2]: 64%
- inhibition at 100 µM [3]: 76%
- inhibition at 10 µM [4]: 13%
- inhibition at 50 µM [5]: 42%

SMILES: C[C@@H]1CC[C@H]2[C@@H](C)C(=O)O[C@@H]3O[C@@]4(C)CC[C@@H]1[C@]32OO4 [ARTEMISININ]
- inhibition at 5 µg/mL [6]: 37%
- inhibition at 10 µg/mL [7]: 52%
- inhibition at 5 µg/mL [8]: 34%
- inhibition at 10 µg/mL [9]: 45%

SMILES: CCC[C@@H]1C[C@@H](C(=O)N[C@@H]([C@H]2O[C@H](SC)[C@H](O)[C@@H](O)[C@H]2O)[C@H](C)Cl)N(C)C1 [CLINDAMYCIN]
- inhibition at 5 µg/mL [6]: 4%
- inhibition at 10 µg/mL [7]: 0%
- inhibition at 5 µg/mL [8]: 16%
- inhibition at 10 µg/mL [9]: 10%

SMILES: Nc1nc(=O)[nH]cc1F [FLUCYTOSINE]
- inhibition at 5 µg/mL [6]: 43%
- inhibition at 10 µg/mL [7]: 56%
- inhibition at 5 µg/mL [8]: 20%
- inhibition at 10 µg/mL [9]: 61%

SMILES: CC(=O)N1CCN(c2ccc(OCC3COC(Cn4ccnc4)(c4ccc(Cl)cc4Cl)O3)cc2)CC1 (configuration not stated) [KETOCONAZOLE]
- inhibition at 5 µg/mL [6]: 0%
- inhibition at 10 µg/mL [7]: 0%
- inhibition at 5 µg/mL [8]: 14%
- inhibition at 10 µg/mL [9]: 88.5%
- Activity [10]: < 5%

SMILES: C[C@@H]1C[C@@H]([C@H](O)CC2CC(=O)NC(=O)C2)C(=O)[C@@H](C)C1 [CYCLOHEXIMIDE]
- inhibition at 100 µM [3]: 94%
- inhibition at 200 µM [11]: 95%
- inhibition at 500 µM [12]: 98.4%
- inhibition at 100 µM [13]: 44%
- inhibition at 200 µM [14]: 0%
